From PubChem BioAssay
RanGTP-Imp inh – disruptors of Ran-importin-beta complex formation – biochemical, FRET, CFP-Ran, YFP-importin-beta, homogeneous, primary screen; inhibition, % (concentration not given with the values); 300,000 compounds, 1.1% hits; cell-free CFP-Ran/YFP-importin-beta FRET ratio;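 active = more than half of the replicate wells show a fall in the fluorescence ratio signal beyond about 16%, limit read from the data, passing the limit was not always enough; inconclusive = exactly half of the replicate wells pass the set limit; inactive = fewer than half of replicates pass the limit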;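 also: 0% = DMSO wells and 100% = Ran loaded with GDP instead of GTP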
Runt-SMMHC FRET – inhibitors of human RUNX1 Runt domain binding to CBFb-SMMHC; Q01196+Q13951; Cerulean-Runt/Venus-CBFb-SMMHC FRET ratio 530/480, 1 h; inhibition, % at 20 µM; 220,000 compounds, 0.74% hits; AID 1434;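 active = mean inhibition across duplicate retests at 20 µM reaching about 50%, limit read from the data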;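 also: 0% = DMSO wells and 100% = wells with excess untagged CBFb-SMMHC; inhibitors lower the FRET ratio by blocking Runt binding to CBFb-SMMHC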
Hck Nef HTS – blocks Nef-activated human Hck kinase; inhibition, % at 20 µM; 220,000 compounds, 0.68% hits; Recombinant Hck-YEEI plus Nef, Z-Lyte FRET kinase assay;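 active = Hck-Nef kinase inhibition above about 50%, limit read from the data; inactive = inhibition below that limit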;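 also: 0% = DMSO with Hck plus Nef and 100% = Hck alone without Nef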
PfM18AAP inh-1 – PfM18AAP enzyme inhibition; recombinant PfM18AAP, H-Glu-NHMec fluorogenic cleavage; inhibition, % at 7.35 µM; 290,000 compounds, 1.2% hits; AID 1822;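 active = inhibition above the campaign mean inhibition over all tested compounds plus 3 SD, cut at about 28% in these data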;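 also: 0% = plate median of test compound wells and 100% = 2 mM ZnCl2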
RBBP9 inh – human RBBP9 hydrolase inhibition; recombinant RBBP9, FP-Rh probe fluorescence polarization; AID 1515; inhibition, % at 7.94 µM; O75884; 220,000 compounds, 0.2% hits;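 active = inhibition above the campaign mean of all tested compounds plus 3 SD, cut at about 14% in these data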;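 also: plate controls were DMSO wells with RBBP9 for no effect and wells lacking RBBP9 protein for full effect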
Target sequence (O75884 whole entry, looked up): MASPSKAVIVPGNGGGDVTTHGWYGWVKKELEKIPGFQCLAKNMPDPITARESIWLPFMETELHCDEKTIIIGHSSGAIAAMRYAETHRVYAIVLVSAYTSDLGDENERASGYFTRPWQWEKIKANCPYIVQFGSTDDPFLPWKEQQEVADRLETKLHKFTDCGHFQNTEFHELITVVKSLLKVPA
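System: RBBP9 protein / Buffer or medium: Tris/NaCl buffer pH 8.0 with 0.1% Pluronic / Probe or stimulus: Serine-hydrolase probe FP-Rh, 375 nM pre-mixing / Dosing: 7.94 µM single dose, 0.794% DMSO / Times: enzyme-compound preincubation 30 min, then probe labeling 45 min, 25 °C / Technique: fluorescence polarization (mP), excitation 525 nm, emission 598 nm / Replication: singlicate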
Runt-CBFb FRET – blocks binding of human RUNX1 Runt domain to CBFb | Q01196+Q13951 | Cerulean-Runt/Venus-CBFb FRET ratio 530/480, 1 h | inhibition, % at 20 µM | 220,000 compounds, 0.46% hits | AID 1496;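 active = inhibition over about 50% at 20 µM in the single-dose screen, limit read from the data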;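 also: 0% = DMSO wells and 100% = excess unlabeled CBFb competitor control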
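Schedule: protein complex preformed 1 h, compound exposure 1 h, room temperature, dark; test system: Cerulean-labeled Runt domain protein; amount: 100 nM per protein; buffer or medium: Tris 50 mM pH 7.5, KCl, K2SO4, 0.01% BSA; read-out: loss of energy transfer signal; detection: FRET fluorescence; controls: 5 µM unlabeled CBFb as full-inhibition high control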
PfM18AAP inh-2 – confirmation of Plasmodium falciparum M18 aspartyl aminopeptidase inhibitors. shares compounds with PfM18AAP inh-1. recombinant PfM18AAP, H-Glu-NHMec fluorogenic cleavage. inhibition, % at 7.35 µM. 2,400 compounds, 28% hits. AID 2170;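 active = mean inhibition over replicate wells above the hit cutoff set for the earlier primary screen, cut at about 29% in these data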;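 also: 0% = median of test compound wells and 100% = 2 mM ZnCl2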
CTSL1 counter – counter-screen for PFM18AAP inhibitors: confirmation of human cathepsin L inhibitors; shares compounds with PfM18AAP inh-1; purified cathepsin L1, Z-Leu-Arg-MCA fluorescence; inhibition, % at 5.96 µM; 2,400 tested, under 10 active;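 active = average inhibition across replicates above the hit cutoff set in the earlier primary screen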;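 also: 0% = median of test compound wells and 100% = Z-Phe-Ala-diazomethylketone 1 µM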
Target sequence (P07711 whole entry, looked up): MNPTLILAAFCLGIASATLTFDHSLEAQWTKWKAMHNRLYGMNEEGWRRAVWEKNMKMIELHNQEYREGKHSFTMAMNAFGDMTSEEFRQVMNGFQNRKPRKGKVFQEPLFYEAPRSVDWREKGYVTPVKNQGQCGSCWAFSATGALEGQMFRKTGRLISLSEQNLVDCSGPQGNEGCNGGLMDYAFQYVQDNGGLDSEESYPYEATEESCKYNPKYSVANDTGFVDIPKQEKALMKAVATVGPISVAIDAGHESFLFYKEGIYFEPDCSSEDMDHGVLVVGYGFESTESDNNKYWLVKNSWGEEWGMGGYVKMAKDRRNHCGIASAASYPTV
* hit, by the source's call; ? = inconclusive; . = no result given. This is a sample that favours compounds with a hit; in the whole collection about 2.9% have one here.

SMILES	RanGTP-Imp inh	Runt-SMMHC FRET	Hck Nef HTS	PfM18AAP inh-1	RBBP9 inh	Runt-CBFb FRET	PfM18AAP inh-2	CTSL1 counter
O=C(c1ccc(Cl)cc1)c1c[nH]c(C(=O)NNc2ccccc2)c1	0	5	-11	33*	-5	10	-6	-1
CC(=O)Nc1ccc(N/C=C(\C=O)c2nc3ccccc3o2)cc1	4	29	0	4	-6	11	.	.
c1ccc(CN2CCC3(CC2)Nc2ccccc2S3)cc1	7	1	6	34*	1	3	-55	5
O=C(Cc1ccc(F)cc1)Nc1ccccc1N1CCCC1	5	.	.	33*	.	.	-30	-5
NC(=S)N/N=C1\CCOc2ccc(F)cc21	0	-9	-3	-6	-2	2	.	.
CCN(CC)C(=O)CN1C(=O)/C(=C/c2ccccc2)SC1=S	4	-5	16	-4	5	0	.	.
CCOC(=O)c1cc(C(=O)NC(C)c2ccccc2)c(C)[nH]c1=O (stereo unspecified)	-2	-2	22	-4	-7	-1	.	.
COc1ccc(C(=O)OCC(=O)Nc2nnc(-c3ccccc3)o2)cc1	4	.	.	42*	.	.	-21	-9
Cc1ccc([N+](=O)[O-])cc1-c1[nH]c(-c2ccc(O)c(O)c2)nc1-c1ccccc1	4	4	-1	73*	-15	17	74*	0
O=C(NNc1ccc([N+](=O)[O-])cc1)Nc1ccccc1	-6	.	.	55*	.	.	32*	1
CC(C)CC(N=Cc1c(O)c2ccccc2oc1=O)C(=O)O (stereo unspecified)	?	-1	10	5	-12	-1	.	.
O=C(CNS(=O)(=O)c1ccccc1)OCC(=O)c1ccc(Br)cc1	1	.	.	-6	.	.	.	.
CCNC(=S)NNC(=O)c1ccoc1C	-2	0	1	33*	-10	1	-16	4
CC(C)(C)N=Cc1c(O)ccc2oc3c(c12)CCCC3	3	.	.	33*	.	.	-18	4
CC1CCCC(N2CCN(S(=O)(=O)c3ccccc3)CC2)C1 (stereo unspecified)	1	.	.	-3	.	.	.	.
CCOc1ccc2c(C)c(Cl)c(=O)oc2c1	3	-1	-2	6	-3	1	.	.
O=C(N/N=C/c1sc(=O)[nH]c1-[n+]1ccc2ccccc2c1)c1ccccc1[O-]	24*	.	.	32*	.	.	-20	3
COc1ccc(/C=N/Nc2ncc(Br)cn2)c(OC)c1	?	.	20	38*	8	.	-47	-3
COC(=O)C1=C2SC(C)C(=O)N2C(N)=C(C#N)C1c1cc(OC)c(OC)c(OC)c1 (stereo unspecified)	7	14	0	16	0	10	.	.
CCS(=O)(=O)N1CCC(NC(=O)C(Cc2ccc(OC)c(OC)c2)NC(C)=O)CC1 (stereo unspecified)	6	.	.	-3	.	.	.	.
CC(C)C1Cc2c(sc(NC(=S)NC(=O)c3ccccc3)c2C#N)CO1 (stereo unspecified)	?	12	2	-2	-5	37	.	.
O=C(Nn1cnnc1)c1cc([N+](=O)[O-])cc([N+](=O)[O-])c1	3	3	2	45*	-3	-1	49*	-3
CCOC(=O)NC(=O)COC(=O)c1ccc(Sc2ncn[nH]2)c([N+](=O)[O-])c1	7	0	13	89*	-6	2	91*	-6
Nc1c(C(=O)Nn2cnnc2)cc([N+](=O)[O-])cc1[N+](=O)[O-]	0	-4	1	63*	-3	0	56*	4
O=c1[nH]c(CSc2ncn[nH]2)nc2ccccc12	-2	-2	18	69*	-3	-1	73*	5
CC(C)(C)NC(=O)CN(C(=O)c1ccc(CN2CCOCC2)o1)c1ccc2c(c1)OCCO2	6	1	-1	4	-7	0	.	.
FC(F)(F)c1cccc(NC(=S)NNC(=S)Nc2cccc(C(F)(F)F)c2)c1	0	15	-12	3	-9	18	.	.
COCCNC(=S)NNc1ccccc1[N+](=O)[O-]	6	0	25	61*	1	11	61*	3
